Screening results deposited in PubChem by several laboratories.
PLCb3 inh – human PLC-beta3 inhibitors, primary screen, biochemical, fluorescence; AID 720704, 2013; 1-phosphatidylinositol 4,5-bisphosphate phosphodiesterase beta-3 (Homo sapiens), Q01970; actives 0.18% (n = 370,000); Purified PLC-beta3, fluorogenic substrate; inhibition, % at 12.2 µM
CendR NRP1 mod – modulators of CendR peptide binding to NRP-1, primary screen, biochemical, fluorescence polarization, uHTS; Neuropilin-1 (Homo sapiens), O14786; FAM-RPARPAR peptide binding to NRP-1; inhibition, % at 25 µM; actives 0.85% (n = 360,000);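 active means inhibition or corrected inhibition above about 18%, plus a signal ratio from 0.5 to 1.5, limit read from the data, passing the limit was not always enough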
Tn6 DDE FP – inhibitors of Tn6 peptide binding to fibrin DD(E), primary screen, biochemical, fluorescence polarization, human fibrin, Tn6 probe | Fibrinogen beta chain (Homo sapiens), P02675 | Fibrin DD(E) TRITC-Tn6 fluorescence polarization displacement | inhibition, % at 8.3 µM | actives 0.21% (n = 370,000) | AID 720509, 2013;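 active means inhibition above a per-campaign cutoff: mean of compounds within control limits plus 3 SD, cut at about 15% in these data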
PLCg1 inh – PLC-gamma1 enzyme inhibitors, primary screen, biochemical, fluorescence, purified enzyme; AID 720700, 2013; inhibition, % at 12.2 µM; actives 0.84% (n = 370,000); fluorogenic substrate; 1-phosphatidylinositol 4,5-bisphosphate phosphodiesterase gamma-1 (Homo sapiens), P19174; in the data active means inhibition above about 9.5%
Tn7 DDE FP – inhibitors of Tn7 peptide binding to fibrin DD(E), primary screen, biochemical, fluorescence polarization, human fibrin, Tn7 probe; Fibrinogen beta chain (Homo sapiens), P02675; FP displacement of FITC-Tn7 peptide from fibrin DD(E); 0% = median of compound wells per plate; inhibition, % at 8.3 µM; actives 0.13% (n = 370,000);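 active means inhibition above the mean of compounds falling within the control limits plus 3 SD of them, cut at about 14% in these data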
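Assay system: Fibrin-DD(E) protein isolated from polymerized human fibrin clots; read-out basis: percent inhibition; medium: Tris/NaCl/CaCl2 buffer, pH 7.8; signal: FP measurement; incubation: 10 min plus 3 h, room temperature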
proKLK7 act – proKLK7 zymogen activators, primary screen, biochemical, fluorescence intensity. actives 0.9% (n = 370,000). Kallikrein-7 (Homo sapiens), P49862. purified proKLK7, EDANS-DABCYL substrate fluorescence; 100% is mature enzyme control, 0% vehicle. AID 652039, 2013. activation, % at 7 µM;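 active means activation above the mean of all tested compounds plus 3 SD, computed per campaign excluding outliers beyond control limits, cut at about 13% in these data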
Target sequence (P49862 whole entry, looked up): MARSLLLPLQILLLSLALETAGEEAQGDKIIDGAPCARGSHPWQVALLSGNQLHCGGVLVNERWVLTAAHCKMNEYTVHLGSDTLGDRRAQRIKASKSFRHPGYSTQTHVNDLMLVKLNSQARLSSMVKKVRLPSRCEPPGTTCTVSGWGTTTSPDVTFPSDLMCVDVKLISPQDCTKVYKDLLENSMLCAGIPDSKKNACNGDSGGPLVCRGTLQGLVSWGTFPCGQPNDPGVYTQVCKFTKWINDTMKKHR
PLCg1 ctr – PLC-gamma1 enzyme inhibitors, counter-screen for PLC-beta3 inhibitor project, biochemical, fluorescence; shares compounds with PLCg1 inh; purified PLC-gamma1, fluorogenic substrate; inhibition, % at 12.3 µM; actives 3.1% (n = 3,300); in the data active means inhibition above about 9.5%
PLCbeta3 conf – PLC-beta3 inhibitor confirmation, biochemical, fluorescence, purified enzyme. actives 1% (n = 3,300). AID 743261, 2014. fluorogenic substrate fluorescence. inhibition, % at 12.3 µM. shares compounds with PLCg1 inh
Large screens that a line does not name were inactive (follow-up assays come after a bar, where shown). The list is not random: actives were taken first. Their share in the collection is about 3%. Unless noted, no stated cut-off is given here; in the data, active means inhibition above about 11%; inactive means the rest.

CC(C)(C)OC(=O)NCCCc1ccc2c(c1)[C@]1(CCC[C@@H](OCc3ccccc3)[C@@H]1NC(=O)CCc1ccccc1)C(=O)N2Cc1ccccc1	none (no result: CendR NRP1 mod)
O=C(Nc1cc2c(cc1[N+](=O)[O-])OCCO2)c1cccnc1	PLCg1 inh 10 | PLCg1 ctr inactive | PLCbeta3 conf inactive
COc1ccccc1C(CCNCc1ccc(N(C)C)cc1)c1ccc(OC(C)C)cc1 (configuration not stated)	PLCg1 inh 10 | PLCg1 ctr inactive | PLCbeta3 conf inactive
O=C(Nc1ccc2c(c1)OCCO2)c1cc(-n2cnnc2)ccc1Cl	PLCg1 inh 11.2 | PLCg1 ctr inactive | PLCbeta3 conf inactive
COc1cccc2c1C(=O)C=C(C)C2=O	none
COC(=O)c1cccc(N2C(=O)C[C@](Sc3ccc(OC)cc3)(C(=O)N3CCOCC3)[C@H]2c2ccc(OC)cc2)c1	PLCg1 inh 15 (no result: CendR NRP1 mod) | PLCg1 ctr inactive | PLCbeta3 conf inactive
Cc1c(NC(=S)N/N=C/C=C/c2ccc([N+](=O)[O-])cc2)c(=O)n(-c2ccccc2)n1C	CendR NRP1 mod 35.5, PLCg1 inh 12.1 | PLCg1 ctr 11.0 | PLCbeta3 conf inactive
Cc1cc(-c2nnc(SCc3ccccn3)o2)no1	PLCb3 inh 11.3, PLCg1 inh 13.7 | PLCg1 ctr inactive | PLCbeta3 conf inactive
COc1cc(CNC(=O)Nc2nc(C(N)CCc3ccccc3)cs2)cc(OC)c1OC (configuration not stated)	none
NC(=O)C1CCN(c2ccnc(Cl)n2)CC1	none (no result: CendR NRP1 mod, proKLK7 act)
COC(=O)[C@]12C[C@H](CC(=O)NCC3CCCCC3)C(=O)N(Cc3ccco3)C1=C[C@H](C1CCCC1)O[C@@H]2C	none (no result: CendR NRP1 mod)
COc1ccc2nc(NC(=O)C3CCCN(S(=O)(=O)c4cccc5nonc45)C3)sc2c1 (configuration not stated)	PLCg1 inh 10 | PLCg1 ctr inactive | PLCbeta3 conf inactive
CCN1C(=O)C(CC(=O)Nc2ccc(OC)cc2)N(CCc2ccc(OC)cc2)C1=S (configuration not stated)	PLCb3 inh 13.5 | PLCg1 ctr inactive | PLCbeta3 conf inactive
COc1ccc2cc(C(=O)C3CCCN(Cc4cnc(N5CCOCC5)s4)C3)ccc2c1 (configuration not stated)	none
COc1cc2c(cc1OC)-c1cc(Nc3ccccc3)nc(=O)n1CC2	none
CC(=O)N1CCSc2ccc(S(=O)(=O)NCCc3ccc(C)cc3)cc21	none
O=C(Nc1ccccc1)c1cc(-n2cnnc2)ccc1Cl	none
COC(=O)c1sc(N)c(C(=O)OC)c1CSc1nnnn1C	PLCg1 inh 9.9 | PLCg1 ctr inactive | PLCbeta3 conf inactive
CSCC[C@H](NC(=O)COc1ccc(Cl)cc1)C(=O)N1CCC2(CC1)NCCc1[nH]cnc12	PLCg1 inh 11 | PLCg1 ctr inactive | PLCbeta3 conf inactive
COc1cc(/C=N\Nc2nncn2N)ccc1OC(C)=O	PLCg1 inh 14 | PLCg1 ctr inactive | PLCbeta3 conf inactive
O=C(NCc1cccs1)c1ccc([N+](=O)[O-])cc1	PLCb3 inh 12, PLCg1 inh 10.0 | PLCg1 ctr inactive | PLCbeta3 conf inactive
NS(=O)(=O)c1ccc2c(c1)C(=NO)c1cc(S(N)(=O)=O)ccc1-2	none
COc1ccc(CNS(=O)(=O)c2ccc(S(=O)(=O)N3CCCCC3)cc2)cc1	PLCg1 inh 11.4 | PLCg1 ctr inactive | PLCbeta3 conf inactive
O=C(Cn1nc(-c2ccccc2)c2ccccc21)Oc1ccccc1	PLCg1 inh 13.4 (no result: CendR NRP1 mod, proKLK7 act) | PLCg1 ctr inactive | PLCbeta3 conf inactive
Cc1[nH]n(-c2ccccc2)c(=O)c1C(c1ccc(O)c([N+](=O)[O-])c1)c1c(C)[nH]n(-c2ccccc2)c1=O	PLCg1 inh 22.2 | PLCg1 ctr inactive | PLCbeta3 conf inactive
COc1ccc(Cn2nnnc2C(C(C)C)N(Cc2ccco2)Cc2cccs2)cc1 (configuration not stated)	PLCb3 inh 14, PLCg1 inh 14 | PLCg1 ctr inactive | PLCbeta3 conf inactive
Cc1cnn(-c2cc(N/N=C/c3ccccc3F)ncn2)c1	PLCg1 inh 12 | PLCg1 ctr inactive | PLCbeta3 conf inactive
CN(C)S(=O)(=O)c1cc(C(=O)NCC2CCCO2)c(Cl)cc1Cl (configuration not stated)	PLCg1 inh 9.5 | PLCg1 ctr inactive | PLCbeta3 conf inactive
O=C(Nn1c(SCc2cccc([N+](=O)[O-])c2)nc2ccccc2c1=O)c1ccccc1	PLCg1 inh 11 | PLCg1 ctr inactive | PLCbeta3 conf inactive
CC(=O)c1ccc(N2CCN(C(=O)c3ccc(Br)cc3)CC2)c(F)c1	PLCb3 inh 12 | PLCg1 ctr inactive | PLCbeta3 conf inactive
COc1ccc(-n2c(C)cc(/C=C3/SC(=S)N(C)C3=O)c2C)cc1	PLCg1 inh 11 | PLCg1 ctr inactive | PLCbeta3 conf inactive
CCC(NC(=O)c1ccc2c(ccn2Cc2cccc(-c3ccc(C(=O)O)cc3)c2)c1)c1ccccc1 (configuration not stated)	none (no result: CendR NRP1 mod)
O=C1c2cc(Cl)ccc2OC2(CCNCC2)C12CC(c1ccccc1)=NO2 (configuration not stated)	none
Cc1ccc(C(=O)N2[C@@H]3CN(C)C(=O)[C@@]2(C)[C@H]2C(=O)N(Cc4ccccc4)C(=O)[C@@H]32)cc1	none
Cc1c(Cc2ccccc2)c(=O)oc2c(O)c(O)ccc12	none
COc1ccccc1N1C(=O)c2cccc3c(N(C)CCO)ccc(c23)C1=O	none
CCCCNC(=O)C1(C)CCCCN1C(=O)c1ccc(F)c(C)c1 (configuration not stated)	PLCg1 inh 14 | PLCg1 ctr inactive | PLCbeta3 conf inactive
CC(C)(C)n1nc(-c2ccc(Cl)cc2)c2c(N)ncnc21	none
Cc1cc2oc(=O)cc(CN3CCOCC3)c2cc1C(C)C	none
C=CCOc1c(CNc2nccs2)cccc1OCC	none
COc1ccc(N2CCN(CCCNC(=O)CCOC(C)(C)C)CC2)cc1	none (no result: CendR NRP1 mod)
CCOC(=O)[C@@]12CCCC3=C1N(CCC3)C(=O)[C@H]2CC(=O)NCc1ccc(OC)c(OC)c1	none (no result: CendR NRP1 mod)
COc1ccc(OC)c(NC(=O)CNC(c2ccccc2)c2ccccc2)c1	PLCg1 inh 12.7 | PLCg1 ctr inactive | PLCbeta3 conf inactive
